Screening results: PubChem BioAssay, several laboratories
An excerpt weighted towards active compounds, which were near 2.6% of everything screened.
PAD4 FP inh – inhibitors of human PAD4; actives 0.41% (n = 330,000); inhibition, % at 6.36 µM; recombinant PAD4, RCA probe fluorescence polarization; AID 485272; Q9UM07;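 active = percent inhibition above a cutoff equal to the mean of all tested compounds plus 3 SD, cut at about 15% in these data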;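 note: 0% = PAD4 with RCA probe and DMSO and 100% = probe without PAD4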
PRMT1 FP inh – inhibitors of human PRMT1; recombinant PRMT1, activity-based probe fluorescence polarization; inhibition, % at 2.79 µM; AID 652257; actives 1.3% (n = 370,000); Q99873;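 active = inhibition above about 21% made by adding two undisclosed values, limit read from the data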
Target sequence (Q99873 whole entry, looked up): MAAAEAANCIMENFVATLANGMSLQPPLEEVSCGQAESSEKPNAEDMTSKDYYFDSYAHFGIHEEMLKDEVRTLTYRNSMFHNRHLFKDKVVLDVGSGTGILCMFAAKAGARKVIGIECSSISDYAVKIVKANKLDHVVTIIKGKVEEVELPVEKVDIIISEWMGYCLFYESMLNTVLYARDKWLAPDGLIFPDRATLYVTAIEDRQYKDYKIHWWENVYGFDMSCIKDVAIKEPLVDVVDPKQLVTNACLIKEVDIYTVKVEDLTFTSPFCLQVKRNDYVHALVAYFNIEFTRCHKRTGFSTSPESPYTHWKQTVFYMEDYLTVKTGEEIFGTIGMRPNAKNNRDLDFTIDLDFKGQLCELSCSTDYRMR
GSTO1 counter – blocks human GSTO1 in RBBP9 counter-screen; P78417; recombinant GSTO1, activity-based probe fluorescence polarization; inhibition, % at 5.96 µM; actives 1.1% (n = 300,000);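 active = inhibition above the campaign mean inhibition plus 3 SD, cut at about 35% in these data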;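 note: 0% = GSTO1-1 with DMSO and 100% = wells lacking GSTO1-1 enzyme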
Target sequence (P78417 whole entry, looked up): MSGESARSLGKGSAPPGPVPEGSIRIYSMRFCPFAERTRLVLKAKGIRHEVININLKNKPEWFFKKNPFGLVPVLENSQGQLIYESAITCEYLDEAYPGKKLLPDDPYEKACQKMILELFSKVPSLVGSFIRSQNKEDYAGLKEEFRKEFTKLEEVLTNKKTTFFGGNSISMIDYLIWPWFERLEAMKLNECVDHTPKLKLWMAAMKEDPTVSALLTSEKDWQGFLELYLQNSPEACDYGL
Apaf1 inhib – human Apaf-1 inhibition. O14727. reconstituted apoptosome caspase-3 activity, DEVD-Rh110 fluorescence. inhibition, % at 20 µM. actives 0.71% (n = 330,000); active = inhibition of at least 40% at 20 µM;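 note: plate controls were DMSO wells for no effect and DEVD-CHO caspase inhibitor wells for full effect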
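Material: biochemical Apaf-1 apoptosome reconstitution. Medium: Hepes buffer, pH 7.5. Also added: cytochrome c activation, bis-DEVD rhodamine 110 substrate. Timing: 30 min compound preincubation, 50 min activation, room temperature. Measured by: rhodamine 110 fluorescence at Ex 480/Em 540 nm.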
TDP2 inh – blocks human TDP2 phosphodiesterase activity; inhibition, % at 12.8 µM; recombinant TDP2, T5PNP hydrolysis, p-nitrophenol absorbance 415 nm; O95551; actives 0.34% (n = 370,000);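 active = inhibition above the mean of all tested compounds plus 3 SD, set per campaign, cut at about 25% in these data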;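 note: 0% = DMSO with enzyme and 100% = buffer with substrate but no TDP2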
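Read-out basis: percent inhibition. System: recombinant human TDP2. Buffer or medium: Mg2+-containing Tris-HCl buffer, pH 7.5. Repeats: single replicate. Timing: reaction 2 h, 37 °C. Benchmarks: high control without enzyme, low control DMSO plus TDP2. Probe or stimulus: 5 mM T5PNP. Doses: 12.8 µM only. Measured by: epi absorbance of p-nitrophenol freed from T5PNP by hydrolysis.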
PRMT1 confirm – PRMT1 (human) inhibition, FP confirmation; recombinant His-PRMT1, activity-based probe fluorescence polarization; AID 687036; inhibition, % at 2.79 µM; actives 42% (n = 3,300); shares compounds with PRMT1 FP inh;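 active = mean inhibition across replicates above the hit cutoff derived for the earlier primary screen, cut at about 22% in these data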
* hit, by the source's call; nt = no result given.

SMILES | PAD4 FP inh | PRMT1 FP inh | GSTO1 counter | Apaf1 inhib | TDP2 inh | PRMT1 confirm
CC(NCc1cccc(OCc2ccccc2)c1)C(O)c1ccccc1 (centres undefined) | -2.6 | 0.9 | 5.0 | 2.8 | -5.5 | nt
Cc1ccc(-c2cc3nc(-c4ccccc4)cc(N4CCC5(CC4)OCCO5)n3n2)cc1 | -4.7 | -2.7 | -1.3 | 5.3 | 6.7 | nt
CC1=NN(c2ccccc2)C(=O)C1N=Nc1ccc(C)cc1 (centres undefined) | -0.2 | nt | 2.0 | -9.2 | nt | nt
COc1ccc(S[C@]2(C(=O)N3CCCC3)CC(=O)N(C(=O)C3CC3)[C@@H]2c2ccc(OC)cc2)cc1 | nt | 38.0* | nt | nt | -6.6 | 35.5*
Cc1ccc(N2C(=O)CS(=O)C(c3ccccc3)C2=O)cc1C (centres undefined) | -1.4 | 90.4* | 0.7 | -1.4 | 13.2 | 89.9*
CC(C)(NC(=O)c1ccccc1)c1nc2ccccc2s1 | 9.7 | 58.9* | 11.5 | 4.7 | -12.1 | 81.5*
COc1cc(NC(=O)CNc2cccc(S(=O)(=O)N3CCOCC3)c2)cc(OC)c1 | nt | -2.3 | nt | 6.2 | 4.1 | nt
Cc1ccccc1-n1c(SCc2c(C)noc2C)nnc1-c1cccnc1 | 2.8 | 28.3* | 5.9 | 13.0 | -3.6 | 13.1
O=C(NCc1n[nH]c(=S)n1-c1cccc(C(F)(F)F)c1)c1ccc(S(=O)(=O)N2CCCCC2)cc1 | 3.1 | 28.1* | 7.2 | 13.8 | -10.9 | 7.6
O=C(NN=C1CCCC1)c1sc2ccccc2c1Cl | -4.6 | 0.0 | 4.9 | 1.8 | -18.2 | nt
CC(=O)N1CCN(CC(O)COc2ccc(S(=O)(=O)N3CCOCC3)cc2)CC1 (centres undefined) | 6.5 | 1.6 | nt | -2.0 | 4.7 | nt
COc1ccc(NC(=O)CSc2nnc(-c3cccnc3)o2)c(OC)c1 | 0.1 | 27.6* | 1.1 | 1.5 | -0.1 | 36.2*
CC(=O)Nc1ccc(SCC(=O)c2cc(C)n(C)c2C)cc1 | 0.7 | 36.1* | 7.2 | 1.5 | -8.4 | 15.7
CCC(CC)C(=O)N(C)c1c(C)nc2c(OCc3ccc(F)c(F)c3)cccn12 | nt | -0.2 | nt | nt | 1.6 | nt
Cc1ccc(OCC(=O)Nc2sc3c(c2C#N)CC(C)(C)NC3(C)C)cc1 | -1.0 | -2.9 | 5.1 | -21.9 | -6.5 | nt
Nc1ccc2c3c(cccc13)CC2 | -19.5 | 66.4* | -4.3 | -11.9 | 6.8 | 8.8
Cc1ccc(N2CC(C(=O)OCC(=O)c3ccc([N+](=O)[O-])cc3)CC2=O)cc1 (centres undefined) | -7.0 | 29.3* | 3.9 | -6.0 | -8.8 | 48.0*
COC(=O)C(=C/C(C)=C/c1cccnc1)C(=O)OC | 3.3 | 6.2 | 6.0 | -9.1 | -4.9 | nt
NS(=O)(=O)c1cccc(C(=O)NC2CCSc3ccccc32)c1 (centres undefined) | 2.5 | -0.1 | 6.0 | 5.4 | -6.0 | nt
Cc1oc(=O)c(NC(=O)c2ccc(Cl)cc2)cc1C(=O)c1ccccc1 | -1.9 | 42.0* | 2.0 | 11.3 | 1.1 | 21.0
Cc1ccc(-c2cc(C(=O)Nc3nccs3)c3ccccc3n2)o1 | -7.8 | 35.5* | 10.2 | 15.7 | -14.3 | 12.2
Cc1ccsc1/C=C1\Oc2cc(O)ccc2C1=O | nt | 40.2* | nt | nt | 0.0 | 30.2*
Cn1c(=O)[nH]c(=O)c2[nH]c(CO)nc21 | nt | -4.4 | nt | nt | -9.4 | nt
Cc1ccc2nc(Cl)c(-c3ccccc3)cc2c1 | 1.1 | -1.9 | -6.2 | 12.6 | 9.0 | nt
CC(=O)Nc1ccc(SCC(=O)Nc2ccc3c(c2)OCCO3)cc1 | 5.2 | 57.6* | nt | -1.3 | -4.2 | 53.6*
SMILES | PAD4 FP inh | PRMT1 FP inh | GSTO1 counter | Apaf1 inhib | TDP2 inh | PRMT1 confirm
Cc1cc(SCC(=O)NN)c2cc(Br)ccc2n1 | 5.3 | 63.9* | -27.7 | 0.8 | -10.9 | 60.2*
S=c1[nH]nc(-c2n[nH]c3c2CCC3)n1N=Cc1ccc(OCc2ccccc2)cc1 | nt | 8.8 | nt | nt | -1.3 | nt
O=S(=O)(Nc1cccc2ccccc12)c1cccs1 | -0.3 | 2.2 | 5.0 | -2.9 | -3.5 | nt
Nc1nc(=O)c2ccccc2s1 | nt | 35.6* | nt | nt | -11.0 | 25.3*
COC(=O)c1c(-c2cccnc2)csc1NC(=O)c1cc(C)on1 | 13.5 | 28.8* | 6.5 | 13.2 | -0.5 | 12.1
COc1ccc(N2C(=O)[C@@H]3[C@H](C2=O)[C@H]2C=CC=NN2[C@@H]3C(=O)Nc2ccc(Cl)cc2)cc1 | 0.5 | 7.2 | 12.9 | -8.9 | -5.5 | nt
NS(=O)(=O)c1ccc(NC(=O)Nc2ccccc2)cc1 | -0.7 | 2.1 | 1.5 | -10.0 | 5.4 | nt
N#CCC[C@@H]1CC[C@]2(CCCN(S(=O)(=O)C3CCCCC3)C2)O1 | nt | -2.6 | nt | nt | 3.8 | nt
COc1ccc(N=c2scc(-c3ccc(OC)cc3)n2CCO)cc1 | -0.9 | 35.9* | 12.6 | 22.0 | -3.6 | 8.1
C=CCNc1nc(C)c(CNc2c(C)cc(C)cc2C)nc1C#N | 2.3 | 1.2 | 4.7 | 3.7 | -0.7 | nt
Cc1ccc(-c2cc(C(=O)Nc3nccs3)c3ccccc3n2)c(C)c1 | 1.8 | 1.9 | -1.9 | -2.0 | -2.2 | nt
Cc1cccc(NC(=O)NCCCN2CCN(c3ccc(F)cc3)CC2)c1 | nt | -4.0 | nt | nt | 1.1 | nt
COc1cc(/C=C2\C(=O)NN(c3ccc(C)cc3)C2=O)cc([N+](=O)[O-])c1O | -6.0 | 29.7* | 5.4 | 3.8 | 6.5 | 8.7
O=C(O)c1cccc(N2C(=O)C=CC2=O)c1 | nt | 59.2* | nt | nt | -6.6 | 84.3*
O=C(Cc1ccccc1)Nc1cccc(N2C(=O)C=CC2=O)c1 | -1.4 | 96.3* | -11.0 | nt | 0.4 | 94.8*
O=C(Nc1ccnc(=O)[nH]1)c1sc2ccccc2c1Cl | -2.5 | 3.0 | -5.2 | -21.1 | 8.7 | nt
N#Cc1ccc(CC(=O)c2ccccc2)[nH]c1=O | nt | 29.1* | nt | nt | -3.6 | 0.3
CSc1nc2c(c(=O)[nH]c(=O)n2C)n1Cc1ccc(Cl)cc1 | -3.0 | 66.2* | -2.2 | 9.0 | -3.8 | 6.8
